Bioassay records (PubChem)
Shown are actives, neighbours in structure and some others; about 4.3% of the full set was active somewhere.
PREPL inh: human PREPL enzyme inhibition | AID 2751 | 320,000 tested, 0.68% active | Q4J6C6 | recombinant PREPL, fluorescence polarization activity-based probe | inhibition, % at 5.96 µM; in the data active means inhibition above about 43%;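 further: 0% = enzyme with DMSO and 100% = wells lacking enzyme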
UBC9 SUMO inh: SUMOylation inhibition. P63279. HTRF SUMOylation assay, SAE1/SAE2 + UBC9, in vitro. inhibition, % at 35 µM. 290,000 tested, 0.36% active; in the data active means inhibition above about 50%, passing the limit was not always enough
ALR inh: blocks human ALR sulfhydryl oxidase activity | P55789 | purified ALR, DTT oxidation, H2O2 HRP-luminol luminescence | inhibition, % (test concentration not listed) | 290,000 tested, 3.8% active | AID 485317;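 active means mean replicate inhibition above about 79%, with every replicate also reaching it, limit read from the data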
RBBP9 inhibitor: inhibitors of human serine hydrolase RBBP9. 220,000 tested, 0.2% active. recombinant RBBP9, FP-Rh probe fluorescence polarization. inhibition, % at 7.94 µM;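 active means inhibition above the campaign mean of all tested compounds plus 3 SD, cut at about 14% in these data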;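 further: plate controls were DMSO wells with RBBP9 for no effect and wells lacking RBBP9 protein for full effect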
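Test system: recombinant human RBBP9. Quantity: 2.5 µM RBBP9 dispensing solution, before mixing. Detection: FP readout at 525/598 nm. Reagent: Serine-hydrolase probe FP-Rh, 375 nM pre-mixing. Measure: % inhibition. Control set: DMSO-treated enzyme wells and wells lacking RBBP9. Buffer or medium: Tris-NaCl-Pluronic buffer, pH 8.0. Times: preincubation 30 min plus labeling 45 min at 25 °C.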
UBC13 inh: inhibitors of human UBC13 polyubiquitin chain formation. 330,000 tested, 0.47% active. P61088. TR-FRET. inhibition, % at 20 µM; in the data active means inhibition above about 45%, passing the limit was not always enough
Rin1-Abl PPI inh: human Rin1-Abl interaction inhibition | AID 588664 | 360,000 tested, 0.4% active | P00519+Q13671 | TR-FRET Rin1/Abl binding, biochemical | inhibition, % at 7.35 µM; in the data active means inhibition above about 5%, passing the limit was not always enough
Numbers without * were called inactive; i = inactive; . = no result shown.

SMILES | PREPL inh | UBC9 SUMO inh | ALR inh | RBBP9 inhibitor | UBC13 inh | Rin1-Abl PPI inh
O=c1[nH]c2cc3c(cc2cc1CN(Cc1cccnc1)C(=S)NCc1ccco1)OCCO3 | 4 | 37 | -9 | 0 | 1 | 1
O=C(COc1ccc(Br)cc1Cl)NNC(=O)c1ccccc1 | 0 | . | . | . | 0 | 1
CCOC(=O)c1c(N)sc(-c2ccccc2)c1C | 16 | -1 | 99* | 10 | 3 | -2
CCn1c(N)c(C(=O)NC)sc1=S | -5 | -4 | 99* | -6 | 8 | -3
Oc1ccc(/C=N/n2cc(-c3ccccc3)[nH]c2=S)cc1 | 12 | 16 | 99* | -8 | -9 | 3
O=C(CCc1nc(-c2ccccc2Cl)no1)NCc1ccco1 | -2 | 8 | . | -3 | 4 | 1
COCCCN1C(=O)C(CC(=O)NCc2ccco2)CC(C(=O)N(C)C)=C1C (centres undefined) | . | . | . | . | . | -5
COc1cccc(-n2cnc3cccc(N)c32)c1 | 11 | 16 | 87* | 4 | -8 | -1
Cc1c(-c2ccccc2)sc(N)c1C(=O)N1CCOCC1 | -4 | -4 | 99* | -3 | 1 | -3
Cc1ccc2cc(CCNC(=O)c3cccs3)c(=O)[nH]c2c1C | 0 | 14 | 26 | -8 | 6 | 1
NC(=O)c1ccc(NC(=O)CSC2=Nc3ccccc3C3CC=NN23)cc1 (centres undefined) | -2 | -2 | 99* | 2 | 15 | -3
S=c1[nH]nc(C2CCCCC2)n1/N=C/c1ccccn1 | 1 | -6 | 96* | -5 | -4 | 4
Cc1cccc(C)c1NC(=O)CSc1nc2[nH]c(=O)cc(O)c2s1 | -2 | . | 0 | . | -14 | 2
CCN(CC(=O)NCc1ccc(F)cc1)C(=O)CN1CCN(c2cc(Cl)ccc2C)CC1 | 11 | 8 | 2 | . | 6 | 1
CCNC(=O)C1(C)CCCN(C(=O)c2cc(-c3ccccc3)cs2)C1 (centres undefined) | . | . | . | . | . | -2
NC(=O)c1ncn([C@@H]2O[C@H](CNCc3cccn3-c3ccncc3)[C@@H](O)[C@H]2O)n1 | . | . | . | . | . | -2
COc1ccc(CC(=O)N2CCN=C2SCc2cccc([N+](=O)[O-])c2)cc1 | 35 | 6 | 99* | -2 | 0 | 0
Cn1ccnc1SCc1cccc([N+](=O)[O-])c1 | -2 | 11 | 98* | . | -6 | 2
CCc1c(C(=O)NCc2cnn(C)c2)csc1C | -1 | 13 | 98* | -9 | 15 | 4
FC(F)(F)c1ccccc1-n1c(-c2ccco2)n[nH]c1=S | -2 | 6 | 46 | . | 3 | 3
CCC(C)(C)NC(=O)/C=C/c1ccccc1[N+](=O)[O-] | -2 | 0 | 95* | -6 | 3 | 1
O=C(NCCCN1CCOCC1)c1ccc2c(c1)N(Cc1ccccc1)CCS2 | 13 | 27 | 99* | -1 | 23 | -2
CC1(C(=O)CSc2nc3ccccc3s2)CCC(=O)O1 (centres undefined) | -2 | 21 | 99* | -1 | -4 | -2
COc1cccc(NC(=O)CSc2ccc3nnc(-c4ccccn4)n3n2)c1 | -37 | -2 | -6 | . | -5 | 0
O=C(CC1Nc2cccc3cccc(c23)NC1=O)Nc1ccc(F)cc1 (centres undefined) | 33 | 68* | 62 | -2 | -52 | 1
SMILES | PREPL inh | UBC9 SUMO inh | ALR inh | RBBP9 inhibitor | UBC13 inh | Rin1-Abl PPI inh
CC1=NN(C(N)=S)C(=O)C1N=Nc1ccc([N+](=O)[O-])cc1 (centres undefined) | 5 | -22 | 79* | . | i | -3
O=C1OCC(CO)(CO)N=C1NNc1ccccc1Cl | 0 | 11 | 99* | -5 | 1 | 1
O=[N+]([O-])c1cccc(S(=O)(=O)NC2CC3CCC2C3)c1 (centres undefined) | 4 | 15 | -13 | . | -4 | 4
CCCCNC(=O)c1onc(CCl)c1C(=O)OC | 4 | -3 | 97* | -6 | -7 | 4
Cc1ncc(CO)c(/C=N/Nc2cccc(Cl)n2)c1O | -1 | 0 | 86* | . | 3 | -5
COC(=O)c1cccc(NC(=O)CN2CCN(c3ccc(OC)cc3)CC2)c1 | 5 | 2 | 88* | 8 | 4 | -4
COc1ccc(-c2nc(NC3=NCCCCC3)sc2C)cc1 | 14 | 12 | 98* | -2 | 1 | 3
COc1ccc(CC(=O)NCc2n[nH]c(=S)n2C)cc1 | 8 | 9 | 97* | 1 | -8 | 4
CCCCn1c(N)c(N(CC)C(=O)c2cc(S(=O)(=O)N3CCCCCC3)ccc2OC)c(=O)[nH]c1=O | 14 | . | -2 | . | -2 | 1
CC(=O)N1c2ccc(S(=O)(=O)NCCC(=O)N3CCC(C)CC3)cc2CC1C (centres undefined) | 2 | 16 | -2 | . | -3 | 0
CC(NC(=O)CSc1nc(=O)cc(N)n1CCc1ccccc1)c1ccccc1 (centres undefined) | -66 | 9 | . | -10 | 1 | 2
COC(=O)c1ccccc1N=Nc1c(N)n[nH]c1N | 14 | 6 | 91* | -3 | -10 | -6
COc1ccc(CNC(=O)C2CSC(c3ccc(OC)cc3)N2C(C)=O)cc1 (centres undefined) | -59 | 18 | 85* | 0 | 8 | -3
CCc1ccc(NC(=O)c2ccc3nc(N)sc3c2)cc1 | 5 | -8 | 91* | -2 | -3 | 0
CC(C)OCC(O)CN1CCN(CCN2C(=O)c3cccc4cccc(c34)C2=O)CC1 (centres undefined) | 5 | 11 | 1 | . | -11 | -7
CC(C)Sc1nc2ccccc2n2cnnc12 | 2 | -11 | 99* | . | 1 | -2
Cc1ccc(C)c(N2CCN(Cc3nnnn3C3CCCCC3)CC2)c1 | -2 | 4 | -2 | -4 | 5 | 4
C[C@H](NC(=O)c1ccc(Cl)cc1)C(=O)OCn1nnc2ccccc2c1=O | 0 | . | 3 | . | 6 | 2
O=C(NNC(=S)Nc1ccccc1)c1ccccc1[N+](=O)[O-] | 1 | -35 | 72 | -4 | -2 | 4
CC(=O)NCc1ccc(C(=O)CSc2nnc(C3CC3)n2C2CC2)cc1 | 3 | . | 78* | . | 5 | -2
O=C(COc1ccccc1F)NC12CC3CC(CC(C3)C1)C2 | -8 | 30 | 2 | -7 | -4 | -2
COc1ccccc1-c1cc(C(F)(F)F)nc(S(=O)(=O)CCCC(=O)N2CCOCC2)n1 | 28 | 6 | . | 4 | 0 | -2
CCOc1cc(CNCCO)cc(Br)c1OCc1ccc(Cl)cc1Cl | -50 | -14 | -16 | -10 | 56* | 3
CNS(=O)(=O)c1ccc(NC(=O)c2cncc(Br)c2)cc1 | 9 | 1 | -3 | -5 | -12 | 3
CCOc1ccc(-c2noc(CCC(=O)NCC3CCCO3)n2)cc1OC (centres undefined) | 7 | 6 | 0 | . | 7 | 3
